PTK2B oligo ant – antagonists of Pyk2 self-association, primary screen, Q293 cells, FERM NanoBiT luminescence, HTS | active compounds read low | z-score (the deposit names both 25 µM and 10 µM) | hit rate 0.83% among 99,000 | Protein-tyrosine kinase 2-beta (Homo sapiens), Q14289;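 active = Z-score of -3 or lower, scaled per plate to the spread of control and sample wells; inactive = z-score above -3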;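 also: negative z-score means lost luminescence so less FERM oligomerization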
Target sequence (Q14289 whole entry, looked up): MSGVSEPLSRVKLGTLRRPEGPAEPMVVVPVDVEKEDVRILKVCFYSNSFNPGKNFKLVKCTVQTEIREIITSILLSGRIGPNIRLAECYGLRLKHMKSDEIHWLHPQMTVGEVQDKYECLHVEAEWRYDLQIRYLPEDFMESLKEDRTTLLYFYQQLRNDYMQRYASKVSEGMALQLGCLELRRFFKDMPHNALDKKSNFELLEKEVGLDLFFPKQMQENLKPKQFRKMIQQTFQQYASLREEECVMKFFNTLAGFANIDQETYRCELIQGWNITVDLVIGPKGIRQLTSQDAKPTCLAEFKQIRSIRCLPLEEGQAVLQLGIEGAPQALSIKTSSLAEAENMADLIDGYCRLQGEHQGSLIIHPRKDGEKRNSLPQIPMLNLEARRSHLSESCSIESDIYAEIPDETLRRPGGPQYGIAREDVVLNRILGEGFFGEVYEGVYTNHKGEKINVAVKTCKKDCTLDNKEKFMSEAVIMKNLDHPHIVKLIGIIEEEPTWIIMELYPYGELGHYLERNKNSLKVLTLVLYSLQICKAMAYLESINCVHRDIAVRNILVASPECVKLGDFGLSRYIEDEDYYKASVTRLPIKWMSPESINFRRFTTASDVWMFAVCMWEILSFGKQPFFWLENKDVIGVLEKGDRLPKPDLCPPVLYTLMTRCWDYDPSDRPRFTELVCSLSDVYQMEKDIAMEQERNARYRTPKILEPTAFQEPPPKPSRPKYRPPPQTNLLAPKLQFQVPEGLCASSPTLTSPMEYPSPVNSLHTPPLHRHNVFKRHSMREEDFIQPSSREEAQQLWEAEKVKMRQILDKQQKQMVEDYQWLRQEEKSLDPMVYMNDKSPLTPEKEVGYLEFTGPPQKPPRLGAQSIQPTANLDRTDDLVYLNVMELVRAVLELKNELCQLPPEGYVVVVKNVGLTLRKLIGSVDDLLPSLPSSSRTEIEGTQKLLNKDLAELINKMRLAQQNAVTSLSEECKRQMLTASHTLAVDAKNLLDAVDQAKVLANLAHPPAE
Measles CPE – compounds protecting cells from measles virus cytopathic effect, primary screen, measles RdRp inhibitor project, single point, MLSMR library, absorbance; protection (pct of control), % at 4 µM; Measles virus-infected cells, CPE protection; hit rate 1.5% among 140,000; in the data active = protection mostly above about 24%, no sharp cut-off; inactive = mostly below about 26%
Cav32 inh – Cav3.2 calcium influx blockers – cell-based, Fluo-4 calcium fluorescence, FDSS, MLSMR library, primary screen | B-score at 10 µM | hit rate 4% among 100,000 | Cav3.2-expressing cells; active compounds read low | Voltage-dependent T-type calcium channel subunit alpha-1H (Homo sapiens), O95180;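 active = single-dose well whose peak fluorescence ratio is a statistical outlier from its plate by either plate-standardised score or position-corrected B-score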
hDAT+cocaine – changed hDAT dopamine uptake under cocaine IC80, either direction, primary screen, cocaine antagonist project, cell-based, LLC-PK1 hDAT, [14C]-dopamine uptake, MLSMR. B-score at 10 µM. AID 449768, 2010. hit rate 1.3% among 110,000. Sodium-dependent dopamine transporter (Homo sapiens), Q01959. LLC-PK1 hDAT cells, [14C]-dopamine uptake with cocaine IC80; actives deviate in either direction;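 active = Z score or B-score, a plate-position-corrected score, falls beyond the plate's 99.7% confidence bounds, in either direction; inactive = both scores lie inside the 99.7% bounds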;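 also: scored against the spread of the other compound wells on the same plate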
Phagocyt inh – inhibitors of macrophage phagocytosis, primary screen, imaging, J774A.1 cells, IgG beads; J774A.1 macrophage IgG-bead phagocytosis; inhibition, % at 5 µM; hit rate 0.07% among 110,000; AID 1029, 2008;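 active = inhibition above the mean of the plate negative controls plus 5 SD, cut at about 13% in these data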;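 also: phagocytic index as fraction of beads internalized from green versus red external bead signal; plate controls were DMSO negative control for no effect and cytochalasin-D positive control for full effect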
HIV Rev-RRE inh – HIV-1 Rev-RRE binding inhibitors, primary screen, biochemical, FRET, protein-RNA interaction | P05866 | Rev peptide-RRE RNA binding | inhibition, % at 8 µM | hit rate 0.79% among 97,000;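 active = inhibition above the screen-wide mean plus 3 SD, cut at about 35% in these data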;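 also: 0% = median DMSO wells and 100% = median Neomycin B control wells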
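System: Cy5-labelled duplex RRE RNA binding fluorescein-labelled HIV Rev peptide; Signal: fluorescein-to-Cy5 FRET, 480 nm excitation; Also added: labelled Rev peptide; Compound: one concentration, 8 µM nominal; Buffer or medium: HEPES pH 7.5 salt buffer with EDTA; Read-out: % inhibition of FRET ratio versus controls; Schedule: 5 min preincubation and 15 min binding, 25 °C.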
The depositor's hits bear a star; . = not tested or not shown; [ ] = dose if it differs, or a comment. Sampled rows, rich in hits. Any-hit rate of the full collection: about 5.9%.

SMILES | PTK2B oligo ant | Measles CPE | Cav32 inh | hDAT+cocaine | Phagocyt inh | HIV Rev-RRE inh
CC(=O)NCCn1c(SCC(=O)NCC2CCCO2)nc2ccccc2c1=O (stereo not given) | 0.21 | 52* | . | 0.0042 | . | 2
CCOc1ccccc1CNC(=O)c1cc2oc3ccccc3c2n1CC | -2 | 35* | -5* | -0.76 | 186* | 17
NC(=O)c1sc2nc3c(c(-c4cccnc4)c2c1N)CCC3 | -0.36 | -2 | 0.58 | -9.1* | . | 7
CC1(c2ccccc2)NC(=O)N(Cc2ccc([N+](=O)[O-])cc2)C1=O (stereo not given) | . | 53* | . | . | -12 | .
COc1ccc(Cl)cc1NC(=O)C(C)Sc1n[nH]c(N)n1 (stereo not given) | -0.31 | 14 | . | 0.011 | -1 | 6
CCOc1ccc(N/C=C\C(=O)c2ccc3c(c2)OCO3)cc1 | -0.7 | 42* | -0.43 | -0.59 | . | 4
Cc1ccc(N(CC(=O)NCCSCc2ccco2)S(=O)(=O)c2ccc(C)cc2)cc1 | 0 | 9 | -5.3* | -0.0095 | . | 1
O=C(C1CCCN(S(=O)(=O)Cc2ccccc2)C1)N1CCC(Cc2ccccc2)CC1 (stereo not given) | -1.1 | 4 | -5.5* | 1.4 | 0 | 5
CCCCN(CC(=O)Nc1c(C)cccc1CC)C(=O)SCC | 0.54 | 32 | -3.8* | -1.2 | -1 | 4
COc1ccc(OC)c(S(=O)(=O)N2CCCCCC2)c1 | -0.87 | 3 | 0.19 | -2.4* | . | .
CC(=O)OCCn1c(Br)nc2c1c(=O)[nH]c(=O)n2C | -0.21 | 4 | 0.33 | -0.034 | 2 | 4
COc1cccc2c(=O)cc(C)n(CC(=O)Nc3cccc(C)c3)c12 | . | 8 | . | . | -2 | .
COc1ccc(-c2cc(=O)oc3c(C)c(O)c(CN(C)C)cc23)cc1 | -1.4 | 6 | 0.59 | 0.37 | 0 | 39*
COc1ccc(CN2C(=O)/C(=C/c3ccncc3)SC2=S)cc1 | . | 3 | . | . | -4 | .
O=C(CCCOc1ccccc1)N1CCN(c2ccc(F)cc2)CC1 | 1 | 1 | -7.8* | -0.073 | -2 | 12
O=C(c1cc(NC(=O)C23CC4CC(CC(C4)C2)C3)cc(NC(=O)C23CC4CC(CC(C4)C2)C3)c1)N1CCCCC1 | . | 4 | -8* | 0.47 | . | 0
C#CCNC(=O)C1=C[C@H](c2cn(C(C)=O)c3ccccc23)[C@@H](CCCO)[C@H](OCC)O1 | . | . | -0.04 | -0.18 | . | .
CCC(=O)n1nc(NCc2ccccc2OC)nc1NCc1ccccc1OC | -0.92 | 12 | -7.9* | 0.76 | 0 | 7
CCOC(=O)c1c(NC(=O)CSc2ncnc3ccccc23)sc(C(C)=O)c1C | . | 4 | . | . | 4 | .
O=C(CCC1CCCC1)Nc1nnc(-c2ccc3c(c2)OCO3)s1 | . | 8 | . | . | -4 | .
CCC1CN(C)C2Cc3c([nH]c4ccccc34)C(=O)CC1C2C(=O)OC (stereo not given) | . | . | -0.41 | -1.7 | . | .
COc1cc(/C=N/NC(=O)CCc2c(C)n[nH]c2C)ccc1O | -0.09 | 3 | -0.66 | -9.4* | 0 | 7
O=C(CCC1N=C2c3ccccc3N=C(SCc3ccccc3Cl)N2C1=O)NCc1ccco1 (stereo not given) | 0.68 | 4 | -4.2* | 0.98 | -2 | 1
Cc1cc(OCC(=O)O/N=C(\N)c2ccccc2)ccc1Cl | . | 6 | . | . | -4 | .
Cc1snc(S(=O)(=O)/C(C#N)=N/Nc2ccc(C(F)(F)F)cc2)c1C#N | -2.9 | 2 | -6.4* | -1.2 | -1 | 5
SMILES | PTK2B oligo ant | Measles CPE | Cav32 inh | hDAT+cocaine | Phagocyt inh | HIV Rev-RRE inh
CC(C)c1ccc(NC(=O)C(c2ccccc2)N2CCC3(CC2)OCCO3)cc1 (stereo not given) | -0.94 | 14 | -7.4* | 0.66 | -1 | 1
COc1cccc(N=c2oc3c(C)ncc(CO)c3cc2C(=O)Nc2ccccc2OC)c1 | . | 13 | . | . | . | 8
COc1ccc(-c2nc3c(n2O)CCCC3=O)cc1OC | -0.67 | 89* | 0.4 | 0.59 | 0 | 5
CCc1cccc(CC)c1NC(=O)CSc1nc2ccc(N3C(=O)C4C(C3=O)[C@H]3C=C[C@@H]4C3)cc2s1 (stereo not given in full) | . | 7 | . | . | -6 | .
Cc1ccc(NC(=O)C(c2ccc(Cl)cc2)N2CCCCC2)cc1 (stereo not given) | -1.3 | 6 | -7* | 0.072 | 0 | 7
COc1ccc(-c2cc(-c3ccc(C)cc3)nc(SCc3nnc(-c4ccccc4)o3)c2C#N)cc1OC | . | 2 | . | . | -3 | .
COc1cc(/C=C(\C#N)c2nc3ccc(C)cc3[nH]2)c([N+](=O)[O-])cc1OC | -1.1 | 1 | -1.2 | -0.2 | -2 | 9
Cc1cccc(CSCCNC(=O)c2ccc(N(C)S(=O)(=O)c3ccccc3)cc2)c1 | -0.18 | 12 | -3.9* | 0.42 | -3 | 8
Cc1ccc(/C=C2/SC(=S)N(CCC(=O)N3CCN(c4ccccc4)CC3)C2=O)cc1 | . | 17 | . | . | 0 | 4
CC(C)c1ccc(C(=O)CC2(O)C(=O)N(CN3CCOCC3)c3ccccc32)cc1 (stereo not given) | 1 | 4 | -5.8* | 0.44 | 0 | 4
O=C(O)CCCCCN1C(=O)/C(=C\c2ccncc2)SC1=S | . | 13 | . | . | -8 | .
Cc1nc2sccn2c(=O)c1Br | . | 16 | . | . | -10 | .
CCOC(=O)C(=O)Nc1ccc(F)cc1 | 1.1 | 12 | 0.44 | -1.3 | -1 | 11
CCS(=O)(=O)Nc1ccc(C2=NN(C(=O)c3ccco3)C(c3ccc(C)cc3)C2)cc1 (stereo not given) | -3* | 2 | 0.0071 | -0.23 | 0 | 9
COc1ccc(CC(=O)Nc2cc3oc4ccccc4c3cc2OC)cc1 | . | 5 | . | . | 2 | .
CC(OC(=O)c1nc(-c2ccccc2)n(-c2ccccc2)n1)C(=O)Nc1cc(Cl)cc(Cl)c1 (stereo not given) | . | 7 | . | . | 12 | .
Cc1ccc(NC(=O)CSCC(N)=O)cc1C | 0.72 | 40* | 0.58 | 1.1 | 0 | 6
N#C/C(=C\c1cc([N+](=O)[O-])c(N2CCOCC2)cc1N1CCOCC1)c1nc2ccccc2[nH]1 | 0.47 | 15 | -0.49 | -0.4 | -1 | 7
COc1cccc(C(=O)OC(C)CN2CCCC2)c1 (stereo not given) | -0.56 | 11 | -0.2 | 0.55 | -1 | 5
Cc1[nH]c2ccccc2c1SCc1ccccc1 | . | . | -2.1 | -2.7* | . | .
COc1cc(C(=O)NCC(=O)N/N=C(/C)c2cccs2)cc(OC)c1OC | -0.13 | 3 | . | . | -2 | .
N#Cc1c2c(c(-c3ccco3)[nH]c1=O)CCCC2 | -0.65 | 46* | 0.3 | -0.73 | -1 | 4
Cc1ccc(C(C(=O)NC2CCCC2)N(C(=O)Cc2cccs2)c2ccc(C)c(C)c2)o1 (stereo not given) | -2.3 | 12 | -2.3* | 0.028 | 0 | 0

Screening data from PubChem.
